# How the values were obtained:
# Settings in all cases: in vivo
# Rattus norvegicus [1] = assay: Biodistribution in female Sprague-Dawley rat pituitary gland at 5 mg/kg, po administered as single dose measured after 1 hr; type: ADME, organism-based; parameters: dose 5 mg/kg, dosed compound name [14C]-apixaban, route oral
# Outline: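 [14C]apixaban (20 μCi/mL in dosing solution) in 0.5% Tween 80 in Labrafil given by oral gavage to fasted female rats, 206-213 g, at 100 μCi/kg. One rat per time point was euthanized and snap-frozen. Sagittal 40 µm whole-body sections were read by QWBA phosphor imaging against [14C]glucose standards. Results are in µg eq apixaban/g, with LLOQ 0.037 μg eq/g.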
# Thymus [2] = assay: Biodistribution in pregnant Sprague-Dawley rat thymus at 5 mg/kg, po administered as single dose measured after 4 hrs; type: ADME, organism-based; parameters: dose 5 mg/kg, dosed compound name [14C]-apixaban, route oral
# Thymus [3] = assay: Biodistribution in female Sprague-Dawley rat thymus at 5 mg/kg, po administered as single dose measured after 72 hrs; type: ADME, organism-based; parameters: dose 5 mg/kg, dosed compound name [14C]-apixaban, route oral
# Outline: (§1)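 Quantitative whole-body autoradiography was run after a single 5 mg/kg (100 μCi/kg) oral gavage to fasted female or pregnant SD rats, one rat per time point. Carcasses were frozen in hexane/dry ice, and 40 µm sagittal sections were dried at −20°C for at least 48 h. Sections were exposed to a phosphor plate alongside [14C]glucose standards (0.001–6.5 µCi/g). Results are µg eq/g, with LLOQ 0.037 µg eq/g.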
# Rattus norvegicus [4] = assay: Biodistribution in pregnant Sprague-Dawley rat pituitary gland at 5 mg/kg, po administered as single dose measured after 48 hrs; type: ADME, organism-based; parameters: dose 5 mg/kg, dosed compound name [14C]-apixaban, route oral
# Outline: (§2)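 Pregnant SD rats (270-319 g) were fasted overnight and given one oral gavage of 5 mg/kg (100 μCi/kg) in 0.5% Tween 80 in Labrafil. One rat was euthanized per time point (0.5, 1, 4, 8, 24, 48 h) and the carcass frozen. 40 µm sagittal sections were phosphor-imaged against [14C]glucose standards and results reported as µg eq/g; LLOQ 0.037 µg eq/g.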
# Spleen = assay: Biodistribution in male Sprague-Dawley rat spleen at 5 mg/kg, po administered as single dose measured after 8 hrs; type: ADME, organism-based; parameters: dose 5 mg/kg, dosed compound name [14C]-apixaban, route oral
# Outline: (§3)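 Fasted male SD rats (225-252 g) each received one oral gavage dose of [14C]apixaban, 5 mg/kg (100 μCi/kg), in 0.5% Tween 80/Labrafil vehicle. One rat was killed per time point, from 0.5 to 168 h. Frozen carcasses were cut into 40 µm sagittal whole-body sections and read by QWBA phosphor imaging against [14C]glucose calibrants. Results are in µg apixaban eq/g; BLQ <0.037 µg eq/g.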
# Brain = assay: Biodistribution in pregnant Sprague-Dawley rat brain at 5 mg/kg, po administered as single dose measured after 0.5 hrs; type: ADME, organism-based; parameters: dose 5 mg/kg, dosed compound name [14C]-apixaban, route oral
# Rattus norvegicus [5] = assay: Biodistribution in fetal brain of pregnant Sprague-Dawley rat at 5 mg/kg, po administered as single dose measured after 24 hrs; type: ADME, organism-based; parameters: dose 5 mg/kg, dosed compound name [14C]-apixaban, route oral; outline: as §1
# Rattus norvegicus [6] = assay: Biodistribution in female Sprague-Dawley rat brown fat at 5 mg/kg, po administered as single dose measured after 72 hrs; type: ADME, organism-based, Brown adipose tissue; parameters: dose 5 mg/kg, dosed compound name [14C]-apixaban, route oral; outline: as §1
# Rattus norvegicus [7] = assay: Biodistribution in pregnant Sprague-Dawley rat salivary gland at 5 mg/kg, po administered as single dose measured after 0.5 hrs; type: ADME, organism-based; parameters: dose 5 mg/kg, dosed compound name [14C]-apixaban, route oral
# Plasma = assay: Drug metabolism in Sprague-Dawley rat plasma assessed as apixaban level at 5 mg/kg, po by HPLC method; type: ADME, organism-based; parameters: dose 5 mg/kg, dosed compound name [14C]-apixaban, route oral
# Outline: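 After a 5 mg/kg oral dose, samples were radioprofiled by HPLC. The column was C18 with a 0.4% formic acid (pH 3.2)/acetonitrile gradient at 0.7 mL/min. Fractions were collected every 0.25 min and counted for radioactivity. Peaks were identified by ESI LC/MS/MS against synthetic standards. Milk was taken at 1, 6, 12 and 24 h.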
# Adrenal gland = assay: Biodistribution in male Sprague-Dawley rat adrenal gland at 5 mg/kg, po administered as single dose measured after 8 hrs; type: ADME, organism-based; parameters: dose 5 mg/kg, dosed compound name [14C]-apixaban, route oral
# Outline: (§4)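 [¹⁴C]Apixaban given by oral gavage at 5 mg/kg (100 μCi/kg) in 0.5% Tween 80 in Labrafil (1.0 mg/mL dosing solution) to rats fasted overnight through 4 h post-dose. One rat per time point; carcass frozen in hexane/dry ice. Quantitative whole-body autoradiography used 40 µm sagittal sections and a phosphor imaging plate calibrated with [¹⁴C]glucose standards (0.001–6.5 μCi/g). Read-out in µg eq apixaban/g; LLOQ 0.037 μg eq/g.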
# Blood = assay: Biodistribution in female Sprague-Dawley rat blood at 5 mg/kg, po administered as single dose measured after 0.5 hrs; type: ADME, organism-based; parameters: dose 5 mg/kg, dosed compound name [14C]-apixaban, route oral; outline: as §4
# Rattus norvegicus [8] = assay: Biodistribution in fetal brain of pregnant Sprague-Dawley rat at 5 mg/kg, po administered as single dose measured after 4 hrs; type: ADME, organism-based; parameters: dose 5 mg/kg, dosed compound name [14C]-apixaban, route oral
# Outline: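 Pregnant SD rats received a single oral gavage of [14C]apixaban at 5 mg/kg (100 μCi/kg; 1.0 mg/mL, 20 μCi/mL in 0.5% Tween 80/Labrafil) after fasting, one dam per time point. Frozen carcasses were cut into 40 µm sagittal sections and read by phosphor-imaging QWBA against [14C]glucose standards. Fetal tissue radioactivity is reported as µg eq/g, with LLOQ 0.037 µg eq/g.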
# Muscle tissue [9] = assay: Biodistribution in male Sprague-Dawley rat muscle at 5 mg/kg, po administered as single dose measured after 0.5 hrs; type: ADME, organism-based; parameters: dose 5 mg/kg, dosed compound name [14C]-apixaban, route oral
# Outline: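 [14C]apixaban (1.0 mg/mL, 20 μCi/mL) in 0.5% Tween 80 in Labrafil, given by oral gavage at 100 μCi/kg to male rats (225-252 g) fasted overnight through 4 h post-dose. One rat per time point. Carcasses frozen in hexane/dry ice and cut into 40 µm sagittal sections. QWBA read on phosphor plates against [14C]glucose standards, reported as µg eq/g. LLOQ 0.037 µg eq/g.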
# Rattus norvegicus [10] = assay: Biodistribution in male Sprague-Dawley rat brown fat at 5 mg/kg, po administered as single dose measured after 8 hrs; type: ADME, organism-based, Brown adipose tissue; parameters: dose 5 mg/kg, dosed compound name [14C]-apixaban, route oral
# Outline: (§5)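 Fasted male rats, 225-252 g, received [14C]apixaban by single oral gavage at 100 μCi/kg in 0.5% Tween 80/Labrafil. One rat was killed per time point and the carcass frozen. Tissue radioactivity was quantified by QWBA (40 µm sagittal sections, phosphor plate, [14C]glucose calibration) as µg eq apixaban/g, with LLOQ 0.037 μg eq/g.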
# Lung [11] = assay: Biodistribution in female Sprague-Dawley rat lung at 5 mg/kg, po administered as single dose measured after 24 hrs; type: ADME, organism-based; parameters: dose 5 mg/kg, dosed compound name [14C]-apixaban, route oral; outline: as §1
# Muscle tissue [12] = assay: Biodistribution in pregnant Sprague-Dawley rat muscle at 5 mg/kg, po administered as single dose measured after 48 hrs; type: ADME, organism-based; parameters: dose 5 mg/kg, dosed compound name [14C]-apixaban, route oral; outline: as §2
# Rattus norvegicus [13] = assay: Biodistribution in male Sprague-Dawley rat brown fat at 5 mg/kg, po administered as single dose measured after 1 hr; type: ADME, organism-based, Brown adipose tissue; parameters: dose 5 mg/kg, dosed compound name [14C]-apixaban, route oral; outline: as §5
# Lung [14] = assay: Biodistribution in male Sprague-Dawley rat lung at 5 mg/kg, po administered as single dose measured after 72 hrs; type: ADME, organism-based; parameters: dose 5 mg/kg, dosed compound name [14C]-apixaban, route oral; outline: as §3
# [15] = Drug excretion in Sprague-Dawley rat urine at 30 mg/kg, po administered as single dose after 0 to 168 hrs
# Rattus norvegicus [16] = assay: Biodistribution in male Sprague-Dawley rat bone marrow at 5 mg/kg, po administered as single dose measured after 8 hrs; type: ADME, organism-based; parameters: dose 5 mg/kg, dosed compound name [14C]-apixaban, route oral; outline: as §5
# Rattus norvegicus [17] = assay: Biodistribution in pregnant Sprague-Dawley rat placenta at 5 mg/kg, po administered as single dose measured after 8 hrs; type: ADME, organism-based; parameters: dose 5 mg/kg, dosed compound name [14C]-apixaban, route oral
# Rattus norvegicus [18] = assay: Biodistribution in pregnant Sprague-Dawley rat salivary gland at 5 mg/kg, po administered as single dose measured after 24 hrs; type: ADME, organism-based; parameters: dose 5 mg/kg, dosed compound name [14C]-apixaban, route oral; outline: as §2
# Rattus norvegicus [19] = assay: Biodistribution in male Sprague-Dawley rat brown fat at 5 mg/kg, po administered as single dose measured after 72 hrs; type: ADME, organism-based, Brown adipose tissue; parameters: dose 5 mg/kg, dosed compound name [14C]-apixaban, route oral; outline: as §3
smiles,measurement,setting,value
COc1ccc(-n2nc(C(N)=O)c3c2C(=O)N(c2ccc(N4CCCC[14C]4=O)cc2)CC3)cc1,Radiolabel recovery,Rattus norvegicus [1],0.42 ugequiv/g
same,Radiolabel recovery,Thymus [2],0.54 ugequiv/g
same,Radiolabel recovery,Thymus [3],Not detected assumed BLQ
same,Radiolabel recovery,Rattus norvegicus [4],Not sampled as not visualised in autoradiograph
same,Radiolabel recovery,Spleen,0.09 ugequiv/g
same,Radiolabel recovery,Brain,0.05 ugequiv/g
same,Radiolabel recovery,Rattus norvegicus [5],Not detected assumed BLQ
same,Radiolabel recovery,Rattus norvegicus [6],Not detected assumed BLQ
same,Radiolabel recovery,Rattus norvegicus [7],0.73 ugequiv/g
same,Compound recovery,Plasma,97%
same,Radiolabel recovery,Adrenal gland,0.17 ugequiv/g
same,Radiolabel recovery,Blood,0.4 ugequiv/g
same,Radiolabel recovery,Rattus norvegicus [8],0.06 ugequiv/g
same,Radiolabel recovery,Muscle tissue [9],0.2 ugequiv/g
same,Radiolabel recovery,Rattus norvegicus [10],0.07 ugequiv/g
same,Radiolabel recovery,Lung [11],Not sampled as not visualised in autoradiograph
same,Radiolabel recovery,Muscle tissue [12],Not detected assumed BLQ
same,Radiolabel recovery,Rattus norvegicus [13],0.94 ugequiv/g
same,Radiolabel recovery,Lung [14],Not detected assumed BLQ
same,Radiolabel recovery,[15],14%
same,Radiolabel recovery,Rattus norvegicus [16],0.07 ugequiv/g
same,Radiolabel recovery,Rattus norvegicus [17],0.1 ugequiv/g
same,Radiolabel recovery,Rattus norvegicus [18],Not detected assumed BLQ
same,Radiolabel recovery,Rattus norvegicus [19],Not sampled as not visualised in autoradiograph
